Measurements from different studies.
Read-out: enzyme activity
Mode: inhibitor
INSR: Insulin receptor (INSR, Homo sapiens, UniProt P06213)
INSR phosphorylated: Insulin receptor, phosphorylated (INSR, Homo sapiens, UniProt P06213)

With `Cc1[nH]c(/C=C2\C(=O)Nc3ccc(F)cc32)c(C)c1C(=O)N[C@H]1CCN(C(=O)N(C)C)C1` the remaining activity was 132% (INSR; 0.1 µM).
With `COc1cc(Cl)c(C(=O)N[C@@H](CN[C@H]2CC[C@@H](N)CC2)Cc2ccc(C#N)cc2)cc1-c1ccc(CN[C@H](C)c2ccc(C)cc2)o1` the remaining activity was 97% (INSR; 1 µM).
`CCN(CC)c1ccc(C2=NNC(=O)CC2C)cc1[N+](=O)[O-]` (stereo not drawn) gave a remaining activity of 94% (INSR; 10 µM).
For `O=C(Nc1cnn(-c2csc(C(=O)NC3COC3)c2)c1)Nc1ccccc1Cl`, the remaining activity was 98.4% (INSR; 5 µM).
`Cn1c(=O)n(-c2ccc(C(C)(C)C#N)cc2)c2c3cc(-c4cnc5ccccc5c4)ccc3ncc21` has a remaining activity of 99% (INSR; 10 µM).
`CC(C)(O)[C@H]1CC[C@H](Nc2ccc3ncc(-c4cccc(C(F)(F)F)c4)n3n2)CC1` gave a remaining activity of 102% (INSR; 1 µM).
The remaining activity of `CCCOc1ccc(OC)c(F)c1C(=O)c1ccc(C(=O)N[C@@H]2CNC[C@H]2NC(=O)c2ccc3[nH]ncc3c2)cc1` is reported as 98% (INSR phosphorylated; 10 µM).
The remaining activity of `Nc1nc(NC2CCCCC2)sc1C(=O)c1ccccc1` is reported as 75% (INSR; 10 µM).
`Cc1cnc(NC2CCOCC2)nc1-n1cnc(C(=O)NC(CN)c2cc(F)cc(Cl)c2)c1` (stereo not drawn) has a remaining activity of 104% (INSR phosphorylated; radiometric; 1 µM).
For `COc1cc(Nc2cnc(C#N)c(O[C@H](C)CN(C)C)n2)ncc1-c1cnn(C)c1`, the remaining activity was 84% (INSR; radiometric; 10 µM).
`FC(F)c1nc2ccccc2n1-c1nc(N2CCOCC2)nc(N2CCOCC2)n1` has a remaining activity of 104% (INSR; 10 µM).
The remaining activity of `CC(C)(C)c1nc(-c2cccc(NS(=O)(=O)c3c(F)cccc3F)c2F)c(-c2ccnc(N)n2)s1` is reported as 108% (INSR; radiometric; 1 µM).
